AHR activator: human AHR activation; AID 2796; AHR-responsive luciferase reporter cells, luminescence; P35869; activation, % at 5 µM; actives 2.5% (n = 320,000); in the data active means activation above about 47%;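 further: 0% = vehicle wells and 100% = reference agonist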
Target sequence (P35869 whole entry, looked up): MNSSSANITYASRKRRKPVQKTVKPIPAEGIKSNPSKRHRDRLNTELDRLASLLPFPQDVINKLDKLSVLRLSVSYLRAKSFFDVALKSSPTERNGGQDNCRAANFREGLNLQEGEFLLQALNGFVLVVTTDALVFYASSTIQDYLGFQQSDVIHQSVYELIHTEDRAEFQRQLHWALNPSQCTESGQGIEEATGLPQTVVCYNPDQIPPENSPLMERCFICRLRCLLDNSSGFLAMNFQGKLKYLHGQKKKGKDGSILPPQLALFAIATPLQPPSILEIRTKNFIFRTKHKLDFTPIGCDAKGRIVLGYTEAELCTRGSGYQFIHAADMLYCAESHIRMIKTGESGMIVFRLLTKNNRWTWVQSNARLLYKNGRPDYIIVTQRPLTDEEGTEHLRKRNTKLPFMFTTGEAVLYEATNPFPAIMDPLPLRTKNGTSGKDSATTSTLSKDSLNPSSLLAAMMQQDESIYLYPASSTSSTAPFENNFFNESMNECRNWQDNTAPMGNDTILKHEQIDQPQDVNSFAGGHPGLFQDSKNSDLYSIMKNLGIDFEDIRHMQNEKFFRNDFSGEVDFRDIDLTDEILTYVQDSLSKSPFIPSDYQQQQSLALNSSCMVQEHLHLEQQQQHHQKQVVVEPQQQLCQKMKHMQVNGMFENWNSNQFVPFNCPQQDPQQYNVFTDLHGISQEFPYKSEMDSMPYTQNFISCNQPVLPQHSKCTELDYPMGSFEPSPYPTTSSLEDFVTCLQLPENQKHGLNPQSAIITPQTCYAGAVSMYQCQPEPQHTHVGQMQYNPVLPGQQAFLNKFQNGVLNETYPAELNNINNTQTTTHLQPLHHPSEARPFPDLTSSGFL
H9c2 TAG inh: reduces triacylglycerol accumulation in H9c2 cells. Nile Red lipid (TAG) fluorescence; cells loaded with 200 µM oleic acid. inhibition, % at 12.5 µM. actives 0.66% (n = 230,000). AID 651582;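 active means pattern-corrected inhibition of lipid staining of at least 50% with the nuclear-stain viability signal not falling by more than 50%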;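 further: 0% = DMSO wells and 100% = triacsin C control wells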
SMARCA2 activ: activators of SMARCA2 function; MG213 cells, MMTV-luciferase reporter, dexamethasone, overnight; activation, % at 9.1 µM; actives 1% (n = 370,000); in the data active means activation above about 7.8%;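 further: 0% = vehicle wells and 100% = reference activator wells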
Tb MetRS inh: Trypanosoma brucei MetRS inhibition; purified T. brucei MetRS, ATP depletion, Kinase-Glo luminescence; actives 0.4% (n = 360,000); inhibition, % at 11.9 µM; AID 624268;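 active means inhibition above a per-plate cutoff of the control wells' mean inhibition plus 3 SD, cut at about 5.5% in these data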;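 further: 0% = DMSO wells median and 100% = median of wells with control inhibitor compound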
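assay system = parasite MetRS enzyme | timing = 15 min preincubation, 2 h reaction, all 25 °C | evaluation = percent inhibition relative to median high and low control wells | medium = HEPES buffer containing pyrophosphatase, BSA, spermine, DTT | compound = single dose, 11.9 µM final nominal, 0.9% final DMSO | detection = Kinase-Glo luminescence, ATP depletion format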
Efflux pump inh: inhibitors of Candida antifungal efflux pumps expressed in yeast | actives 0.44% (n = 330,000) | inhibition, % at 10 µM | S. cerevisiae Candida pump triplex, Nile Red efflux;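 active means plate passing quality check with inhibition over a set limit, or well fluorescence over plate mean plus 4 SD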;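 further: Nile Red retained in pooled yeast measured as flow cytometry median fluorescence; 0% = buffer negative control and 100% = Enniatin B positive control; higher means more Nile Red kept so more efflux inhibition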
TbMetRS confirm: Trypanosoma brucei MetRS inhibition confirmed | shares compounds with Tb MetRS inh | T. brucei MetRS enzyme, luminescence (ATP depletion) | inhibition, % at 11.9 µM | actives 93% (n = 1,400) | AID 624412; in the data active means inhibition above about 7%
Jurkat tox: kills Jurkat cells in T. brucei MetRS counterscreen | shares compounds with Tb MetRS inh | Jurkat cells viability, ATP luminescence | inhibition, % at 8.3 µM | actives 12% (n = 1,400); in the data active means inhibition above about 15%;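 further: 0% = vehicle and 100% = reference inhibitor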
TbMetRS FP orth: orthogonal test for Trypanosoma brucei MetRS inhibitors. shares compounds with Tb MetRS inh. purified T. brucei MetRS, fluorescence polarization. inhibition, % at 11.9 µM. actives 44% (n = 1,400); in the data active means inhibition above about 17%;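 further: 0% = vehicle wells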
* = called active by the depositor; / = no result given. Compounds with a hit are over-represented: about 4.1% of the library has one in this group of screens.

SMILES	AHR activator	H9c2 TAG inh	SMARCA2 activ	Tb MetRS inh	Efflux pump inh	TbMetRS confirm	Jurkat tox	TbMetRS FP orth
c1ccc(CNc2ncnc3ccccc23)cc1	-6	-36	-5	1	0	/	/	/
CC(=O)NS(=O)(=O)c1ccc(NC(=O)/C=C/c2cn(-c3ccccc3)nc2-c2ccccc2)cc1	-1	1	-1	51*	0	49*	-4	42*
O=C(N[C@@H](Cc1cccnc1)C(=O)N1CCC[C@H]1C(=O)NCCc1ccccc1Cl)C1CCCC1	/	/	0	/	/	/	/	/
COc1cccc(-c2cnc(C(O)c3ccc(C)cc3)[nH]2)c1 (stereo unspecified)	/	9	-1	0	/	/	/	/
Cc1ccc(NC(=O)CN(C)C(=O)c2ccc(C(F)(F)F)cc2)cc1	24	-5	0	6.2*	0	26*	6	10
c1ccc(CSc2nnc(NC3=NCCCCC3)s2)cc1	7	-11	5	0	0	/	/	/
O=C(O)CCCCCn1c(SCC(=O)c2ccc(O)c(O)c2)nc2ccsc2c1=O	4	/	-2	6.2*	1	14*	0	36*
N#Cc1ccccc1CSc1ccc(-c2nc3ccccc3[nH]2)cn1	-2	/	1	11*	0	24*	12	21*
Cn1c(=O)oc2cc(S(=O)(=O)N3CCc4ccccc43)ccc21	16	-12	-2	0	0	/	/	/
[O-][n+]1ccccc1C(O)CSc1ccccc1 (stereo unspecified)	/	/	-1	/	/	/	/	/
O=C(NCc1ccccc1)[C@@H]1CCCN1C(=O)[C@H]1CCCN1C(=O)c1ccccc1C(F)(F)F	/	/	1	/	/	/	/	/
Clc1ccc([C@H]2OC[C@@]3(CNCc4ccccn4)CS[C@H](c4ccc(Cl)cc4)N23)cc1	/	/	-1	/	/	/	/	/
OC(c1cc(F)cc(Cl)c1)c1ncc(-c2ccccc2Cl)[nH]1 (stereo unspecified)	/	-17	5	24*	/	58*	4	24*
N#Cc1c(-c2ccccc2)c(C#N)c2nc3ccccc3n2c1N	27	/	0	-1	0	/	/	/
COc1ccc(C2CC(=O)C(c3ccc(C#N)cc3)=CN2Cc2ccccc2)cc1 (stereo unspecified)	/	/	-4	/	/	/	/	/
CCCCNc1nc(NCc2ccccc2)nc2ccccc12	/	/	-6	10*	/	22*	62*	5
CN(C)CCCCOc1ccc(Br)cc1Cl	-1	4	0	8.0*	0	21*	7	11
CC(=O)NCCCOc1ccc([N+](=O)[O-])cc1Cl	1	/	6	7.3*	0	14*	-1	5
CCOC(=O)[C@]12CCCC=C1N(Cc1ccc(OC)cc1)C(=O)[C@@H]2CC(=O)N1CCSCC1	/	/	-1	/	/	/	/	/
O=C(Cn1c(=O)cnc2ccccc21)Nc1cccc(S(=O)(=O)N2CCOCC2)c1	8	7	-4	1	0	/	/	/
COc1cc(NC(=O)C2CCCO2)c(OC)cc1Cl (stereo unspecified)	15	0	2	-1	0	/	/	/
CCn1c(N2CCN(CC(=O)c3c[nH]c4ccccc34)CC2)nc2c1c(=O)[nH]c(=O)n2C	19	-10	-3	7.8*	0	19*	0	5
CCCCS(=O)(=O)N1C2=NC3=C(C(=O)N(CCOC)C3=O)C3N(C)c4ccccc4[C@]23C[C@H]1CO (stereo partly specified)	/	/	-4	/	/	/	/	/
O=C1CC(N2CCC(c3nc4ccccc4o3)CC2)C(=O)N1c1cc(Cl)cc(Cl)c1 (stereo unspecified)	0	/	-3	6.0*	0	2	3	-6
O=C(NCc1nc2ncc(Br)cc2[nH]1)c1ccccc1	78*	0	1	6.8*	0	16*	1	8
SMILES	AHR activator	H9c2 TAG inh	SMARCA2 activ	Tb MetRS inh	Efflux pump inh	TbMetRS confirm	Jurkat tox	TbMetRS FP orth
O=C(Nc1cccc(/C=C/c2ccccn2)c1)c1ccc(-n2cncn2)c([N+](=O)[O-])c1	1	23	0	23*	0	62*	22*	55*
Cc1ccc(-c2nc3ccc(Cl)cn3c2Cc2ccsc2)cc1	/	/	-1	-1	/	/	/	/
O=C(C(=O)N1CCN(Cc2ccccc2)CC1)c1c[nH]c2ccccc12	-2	-16	-1	12*	0	21*	-6	4
Cc1ccc(NC(=O)COc2nsnc2N2CCOCC2)cc1Cl	26	/	4	0	0	/	/	/
CCc1cc(=O)oc2cc(C)cc(OC(C)C(=O)NC(Cc3c[nH]c4ccc(O)cc34)C(=O)O)c12 (stereo unspecified)	-1	/	-1	5.8*	0	13*	-6	5
CCn1c(C(=O)N2CCCC(C(=O)NCCCc3ccccc3)C2)cc2sccc21 (stereo unspecified)	-1	/	-3	-1	0	/	/	/
O=C(Nc1ccccc1)Nc1cc(S(=O)(=O)N2CCOCC2)ccc1N1CCCC1	0	/	-3	8.5*	0	20*	3	12
COc1ccc2c(c1)CN1C(=O)N(CC(C)C)S(=O)(=O)CC21 (stereo unspecified)	/	/	5	/	/	/	/	/
O=C(CCNC(=O)c1ccc(Br)cc1)OCc1ccccc1Cl	1	-3	1	7.0*	0	34*	-4	19*

High-throughput results from PubChem BioAssay.
